From PMC4971946 (Pharmacognosy Magazine, 2016)

Target: rat intestinal sucrase (Rattus norvegicus, UniProt P23739)
Assay: Assay of sucrase inhibitory activity
Assay type: biochemical
Outline: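 Rat intestinal sucrase-isomaltase prepared by Dahlqvist's method. Enzyme preincubated 10 min at 37°C with test sample (25–200 µg/ml, maleate buffer pH 6.0); reaction started with 60 mM sucrose solution, stopped after 30 min with 3,5-dinitrosalicylic acid reagent, boiled 5 min, A540 read. % inhibition relative to untreated-enzyme control lacking sample; three experiments.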

Chain of rat intestinal sucrase (P23739 whole entry): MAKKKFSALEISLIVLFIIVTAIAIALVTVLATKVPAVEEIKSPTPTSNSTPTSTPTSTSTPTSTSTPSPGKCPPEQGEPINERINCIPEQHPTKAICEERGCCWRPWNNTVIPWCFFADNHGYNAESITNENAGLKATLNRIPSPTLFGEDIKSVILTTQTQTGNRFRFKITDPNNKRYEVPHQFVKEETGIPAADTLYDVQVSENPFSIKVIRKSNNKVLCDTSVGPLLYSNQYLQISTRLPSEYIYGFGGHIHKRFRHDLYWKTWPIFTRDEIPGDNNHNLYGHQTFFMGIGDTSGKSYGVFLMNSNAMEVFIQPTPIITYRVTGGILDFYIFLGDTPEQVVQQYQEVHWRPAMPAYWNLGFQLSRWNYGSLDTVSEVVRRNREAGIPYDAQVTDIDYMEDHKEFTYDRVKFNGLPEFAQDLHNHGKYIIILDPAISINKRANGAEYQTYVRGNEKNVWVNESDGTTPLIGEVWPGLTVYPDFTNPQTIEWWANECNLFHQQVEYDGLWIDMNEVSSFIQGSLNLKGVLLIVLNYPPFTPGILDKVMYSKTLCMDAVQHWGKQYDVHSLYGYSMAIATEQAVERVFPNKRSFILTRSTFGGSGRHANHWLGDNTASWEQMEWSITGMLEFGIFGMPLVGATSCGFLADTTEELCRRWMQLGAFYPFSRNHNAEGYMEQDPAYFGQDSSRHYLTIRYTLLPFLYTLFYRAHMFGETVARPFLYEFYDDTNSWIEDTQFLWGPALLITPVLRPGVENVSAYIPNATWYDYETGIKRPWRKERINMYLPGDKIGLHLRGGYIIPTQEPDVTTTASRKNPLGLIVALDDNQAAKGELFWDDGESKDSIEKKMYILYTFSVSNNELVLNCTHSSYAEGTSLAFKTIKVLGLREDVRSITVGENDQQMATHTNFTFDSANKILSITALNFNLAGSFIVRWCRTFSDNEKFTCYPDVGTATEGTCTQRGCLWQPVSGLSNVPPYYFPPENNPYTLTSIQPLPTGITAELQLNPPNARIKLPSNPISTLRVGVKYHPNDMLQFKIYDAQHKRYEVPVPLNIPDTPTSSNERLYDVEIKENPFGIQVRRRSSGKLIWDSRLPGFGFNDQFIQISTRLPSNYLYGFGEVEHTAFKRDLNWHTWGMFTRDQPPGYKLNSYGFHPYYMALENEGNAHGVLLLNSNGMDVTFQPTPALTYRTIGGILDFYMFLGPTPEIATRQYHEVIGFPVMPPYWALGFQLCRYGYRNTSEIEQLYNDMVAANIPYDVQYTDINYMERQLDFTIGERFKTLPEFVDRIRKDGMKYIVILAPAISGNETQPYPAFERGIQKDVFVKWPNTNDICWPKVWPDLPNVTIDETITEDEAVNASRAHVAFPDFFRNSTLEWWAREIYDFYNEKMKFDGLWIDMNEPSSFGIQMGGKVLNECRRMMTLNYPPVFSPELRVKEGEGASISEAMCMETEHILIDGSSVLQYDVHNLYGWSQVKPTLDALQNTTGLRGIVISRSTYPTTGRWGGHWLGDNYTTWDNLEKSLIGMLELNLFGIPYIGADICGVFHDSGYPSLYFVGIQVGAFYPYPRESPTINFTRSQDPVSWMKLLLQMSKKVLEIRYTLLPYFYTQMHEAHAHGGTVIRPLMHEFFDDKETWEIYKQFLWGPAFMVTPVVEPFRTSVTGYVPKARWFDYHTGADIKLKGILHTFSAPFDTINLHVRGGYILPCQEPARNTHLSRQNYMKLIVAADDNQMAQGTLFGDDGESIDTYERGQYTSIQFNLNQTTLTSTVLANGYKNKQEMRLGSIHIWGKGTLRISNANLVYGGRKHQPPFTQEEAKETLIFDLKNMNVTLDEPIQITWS

Compound	sucrase inhibitory activity IC50 (rat intestinal sucrase, in vitro)	IC50
O=C1O[C@H]2[C@H](O)[C@@H](CO)OC(O)[C@@H]2OC(=O)c2cc(O)c(O)c(O)c2-c2c1cc(O)c(O)c2O (stereo partly drawn) [Compound 2, 2,3-hexahydroxydiphenoyl-(α/β)-D-^4C1-glucopyranose]	195.62 mg/L	
O=c1c(O[C@@H]2O[C@@H](CO)[C@H](O)[C@H]2O)c(-c2ccc(O)c(O)c2)oc2cc(O)cc(O)c12 [Compound 3, avicularin]		217 µM
O=C1OC[C@H]2OC(=O)c3cc(O)c(O)c(O)c3-c3c(O)c(O)c(O)c4c3C(=O)O[C@H]([C@H]3OC(=O)c5c-4c(O)c(O)c(O)c5[C@H]3O)[C@@H]2OC(=O)c2cc(O)c(O)c(O)c2-c2c1cc(O)c(O)c2O [Compound 4, castalagin]		148 µM
O=c1c(O[C@@H]2O[C@H](CO)[C@@H](O)[C@H](O)[C@H]2O)c(-c2ccc(O)c(O)c2)oc2cc(O)cc(O)c12 [Compound 5, quercetin-3-O-glucoside]		194 µM
